Measured values reported in ChEMBL document CHEMBL1139360, “Mechanism of p300 specific histone acetyltransferase inhibition by small molecules” (J Med Chem, 2009).

Columns and labels:
[1] = molecular target: T1, Histone acetyltransferase p300 (Homo sapiens, UniProt Q09472); assay: Binding affinity to HAT p300 catalytic domain by isothermal titration calorimetry
How it was run: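 ITC at 20 °C. Ligand at 30–35 μM injected into 3 μM p300 HAT domain in 20 mM Tris-HCl pH 7.5, 0.2 mM EDTA, 100 mM KCl. 35 injections, 2 min apart; the first 1 μL injection was discarded. Ligand-into-buffer and buffer-into-buffer blanks were subtracted, and data fitted to a one-set-of-sites model.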

[2] = molecular target: T1, Histone acetyltransferase p300; assay: Inhibition of HAT p300 catalytic domain
[3] = molecular target: T1, Histone acetyltransferase p300; assay: Binding affinity to HAT p300 catalytic domain by fluorometric titration
How it was run: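 p300 HAT domain (aa 1284–1673, 6His, from E. coli BL21(DE3) co-expressing SirT2), 1.2 μM, titrated with ligand in 20 mM Tris-HCl pH 7.5, 0.2 mM EDTA, 100 mM KCl. Tryptophan emission read at 340 nm (excitation 295 nm). Kd obtained by nonlinear least-squares fit; ΔFmax taken from a double-reciprocal plot.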

[4] = molecular target: T1, Histone acetyltransferase p300; assay: Inhibition of HAT p300 catalytic domain assessed as drug-induced alteration of protein tertiary structure at 2.5 uM by Stern-Volmer plot; set-up: scale not given: the % may be the effect or the level left
How it was run: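 p300 HAT domain (1.2 μM) preincubated 2 min at room temperature with 2.5 μM inhibitor in 20 mM Tris-HCl pH 7.5, 0.2 mM EDTA, 100 mM KCl. Acrylamide added stepwise; fluorescence read at 340 nm (excitation 295 nm) at 20 °C. Ksv taken from a Stern–Volmer plot and tryptophan accessibility from a modified Stern–Volmer plot.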

[5] = molecular target: Histone acetyltransferase KAT2B (Homo sapiens) (UniProt Q92831); assay: Inhibition of HAT PCAF relative to control; set-up: scale not given: the % may be the effect or the level left
How it was run: (§1)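 Filter-binding HAT assay with PCAF, purified HeLa core histones and ³H-acetyl-CoA, run at increasing inhibitor concentrations. Activity compared with a DMSO solvent control.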

[6] = molecular target: T1, Histone acetyltransferase p300; assay: Inhibition of HAT p300 catalytic domain activity expressed in Escherichia coli BL21 (DE3) co-transformed with human SirT2 by fluorography/autoradiography assay
[7] = molecular target: Histone acetyltransferase KAT2B (Homo sapiens) (UniProt Q92831); assay: Inhibition of HAT PCAF up to 10 uM after 2 mins in absence of acetyl-CoA; set-up: scale not given: the % may be the effect or the level left
How it was run: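 PCAF preincubated with inhibitor at 10 μM without acetyl-CoA over a time course, then assayed for HAT activity on purified HeLa core histones in triplicate. Activity compared with a DMSO control.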

[8] = molecular target: Histone acetyltransferase KAT2B (Homo sapiens) (UniProt Q92831); assay: Inhibition of HAT PCAF up to 40 uM relative to control; set-up: scale not given: the % may be the effect or the level left; how it was run: as §1

Chain of Histone acetyltransferase KAT2B (Homo sapiens) (Q92831 whole entry, looked up): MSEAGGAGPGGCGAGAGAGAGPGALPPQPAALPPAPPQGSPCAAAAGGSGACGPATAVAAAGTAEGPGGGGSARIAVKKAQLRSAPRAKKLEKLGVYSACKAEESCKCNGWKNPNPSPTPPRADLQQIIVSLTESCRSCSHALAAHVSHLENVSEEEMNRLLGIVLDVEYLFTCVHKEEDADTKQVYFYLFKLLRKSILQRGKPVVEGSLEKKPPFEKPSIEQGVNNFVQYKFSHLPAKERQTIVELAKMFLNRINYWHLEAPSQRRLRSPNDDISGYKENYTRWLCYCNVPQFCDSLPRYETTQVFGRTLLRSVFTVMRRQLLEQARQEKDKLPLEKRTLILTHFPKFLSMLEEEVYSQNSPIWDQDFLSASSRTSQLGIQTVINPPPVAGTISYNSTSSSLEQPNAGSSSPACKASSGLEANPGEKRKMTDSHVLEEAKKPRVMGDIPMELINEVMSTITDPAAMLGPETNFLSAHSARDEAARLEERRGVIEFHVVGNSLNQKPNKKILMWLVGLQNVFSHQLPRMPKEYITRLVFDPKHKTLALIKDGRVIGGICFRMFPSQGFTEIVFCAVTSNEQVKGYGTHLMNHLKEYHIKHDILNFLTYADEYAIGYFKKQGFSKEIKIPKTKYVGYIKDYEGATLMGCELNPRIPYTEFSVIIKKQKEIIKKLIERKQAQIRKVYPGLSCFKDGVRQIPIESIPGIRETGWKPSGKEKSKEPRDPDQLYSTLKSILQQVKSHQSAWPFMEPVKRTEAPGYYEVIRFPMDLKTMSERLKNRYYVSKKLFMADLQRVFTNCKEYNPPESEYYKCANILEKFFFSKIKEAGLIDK
T1 sequence (Q09472 whole entry, the tested form may be a part): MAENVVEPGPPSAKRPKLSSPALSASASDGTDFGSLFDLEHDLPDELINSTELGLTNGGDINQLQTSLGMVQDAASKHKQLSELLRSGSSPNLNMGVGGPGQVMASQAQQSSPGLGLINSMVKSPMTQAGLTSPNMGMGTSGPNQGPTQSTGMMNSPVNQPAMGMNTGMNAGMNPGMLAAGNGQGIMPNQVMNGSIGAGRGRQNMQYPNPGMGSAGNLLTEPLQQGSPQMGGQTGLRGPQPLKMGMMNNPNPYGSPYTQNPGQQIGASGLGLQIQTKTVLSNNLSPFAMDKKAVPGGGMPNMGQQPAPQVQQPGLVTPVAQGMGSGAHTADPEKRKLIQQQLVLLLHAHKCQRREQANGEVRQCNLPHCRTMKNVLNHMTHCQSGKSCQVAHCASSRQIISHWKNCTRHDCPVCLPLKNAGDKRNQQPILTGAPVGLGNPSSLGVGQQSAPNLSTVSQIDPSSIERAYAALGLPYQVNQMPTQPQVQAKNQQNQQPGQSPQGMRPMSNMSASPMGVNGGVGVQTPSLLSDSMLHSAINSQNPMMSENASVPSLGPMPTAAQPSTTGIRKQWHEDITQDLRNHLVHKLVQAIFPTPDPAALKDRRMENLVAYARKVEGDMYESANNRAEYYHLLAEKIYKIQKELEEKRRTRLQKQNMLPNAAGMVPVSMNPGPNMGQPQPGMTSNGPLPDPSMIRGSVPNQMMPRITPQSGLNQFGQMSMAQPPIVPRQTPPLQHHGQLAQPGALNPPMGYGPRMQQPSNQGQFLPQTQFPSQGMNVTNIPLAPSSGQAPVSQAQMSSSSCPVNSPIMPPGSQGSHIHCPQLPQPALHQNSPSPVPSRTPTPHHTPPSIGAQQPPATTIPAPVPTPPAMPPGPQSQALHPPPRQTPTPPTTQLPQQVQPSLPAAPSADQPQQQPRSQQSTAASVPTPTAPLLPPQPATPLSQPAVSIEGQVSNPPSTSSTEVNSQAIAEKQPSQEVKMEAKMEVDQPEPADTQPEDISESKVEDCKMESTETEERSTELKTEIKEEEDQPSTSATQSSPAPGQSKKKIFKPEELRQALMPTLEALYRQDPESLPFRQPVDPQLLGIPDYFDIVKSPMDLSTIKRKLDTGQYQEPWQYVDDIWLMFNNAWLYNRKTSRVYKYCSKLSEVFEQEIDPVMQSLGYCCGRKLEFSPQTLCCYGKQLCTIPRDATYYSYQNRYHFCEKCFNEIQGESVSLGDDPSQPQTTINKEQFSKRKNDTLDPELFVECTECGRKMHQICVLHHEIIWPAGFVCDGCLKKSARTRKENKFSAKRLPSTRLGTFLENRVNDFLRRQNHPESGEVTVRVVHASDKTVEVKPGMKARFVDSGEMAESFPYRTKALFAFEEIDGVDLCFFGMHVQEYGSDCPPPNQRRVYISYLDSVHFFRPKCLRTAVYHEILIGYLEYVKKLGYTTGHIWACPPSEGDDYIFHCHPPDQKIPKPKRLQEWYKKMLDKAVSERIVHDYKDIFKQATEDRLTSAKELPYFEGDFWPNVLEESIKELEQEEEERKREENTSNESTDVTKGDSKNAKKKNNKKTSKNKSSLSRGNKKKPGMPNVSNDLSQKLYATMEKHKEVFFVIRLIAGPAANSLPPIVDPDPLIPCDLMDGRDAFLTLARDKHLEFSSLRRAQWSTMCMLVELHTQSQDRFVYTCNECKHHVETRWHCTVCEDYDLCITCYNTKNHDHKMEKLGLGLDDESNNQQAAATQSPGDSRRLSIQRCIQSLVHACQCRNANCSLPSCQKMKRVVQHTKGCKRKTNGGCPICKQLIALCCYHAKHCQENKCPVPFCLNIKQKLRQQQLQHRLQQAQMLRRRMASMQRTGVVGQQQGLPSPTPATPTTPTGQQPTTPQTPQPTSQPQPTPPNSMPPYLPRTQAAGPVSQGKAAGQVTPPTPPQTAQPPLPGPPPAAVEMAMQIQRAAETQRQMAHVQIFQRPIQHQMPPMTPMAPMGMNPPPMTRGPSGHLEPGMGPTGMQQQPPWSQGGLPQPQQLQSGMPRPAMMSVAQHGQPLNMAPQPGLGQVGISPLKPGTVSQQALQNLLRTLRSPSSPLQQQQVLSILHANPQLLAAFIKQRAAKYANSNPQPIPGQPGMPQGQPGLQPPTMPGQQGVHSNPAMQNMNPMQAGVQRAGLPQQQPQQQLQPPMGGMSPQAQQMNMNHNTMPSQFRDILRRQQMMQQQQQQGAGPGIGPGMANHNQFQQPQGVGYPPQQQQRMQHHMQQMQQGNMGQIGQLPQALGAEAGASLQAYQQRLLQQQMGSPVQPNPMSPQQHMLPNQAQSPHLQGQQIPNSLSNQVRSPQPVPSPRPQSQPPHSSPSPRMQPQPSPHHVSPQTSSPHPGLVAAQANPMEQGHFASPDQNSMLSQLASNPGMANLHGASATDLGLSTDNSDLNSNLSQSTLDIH

| Kd [1] | Ki [2] | Kd [3] | Activity [4] | Activity [5] | Activity [6] | Activity [7] | Activity [8] | SMILES |
| --- | --- | --- | --- | --- | --- | --- | --- | --- |
| 5.9 µM | 3.9 µM | 1.1 µM | 75% | 50% | Dose-dependent effect | – | – | CC(C)=CC[C@H]1C[C@@]23C[C@@H](CC=C(C)C)C(C)(C)[C@@](CC=C(C)C)(C(=O)C(C(=O)c4ccc(O)c(O)c4)=C2OC1(C)C)C3=O [CAMBOGIN] |
| 6.6 µM | 4.9 µM | 1.8 µM | 78% | – | Dose-dependent effect | 80% | 90% | C=C(C)[C@@H](CC=C(C)C)C[C@@]12C[C@@H](CC=C(C)C)C(C)(C)[C@@](CC=C(C)C)(C(=O)C(C(=O)c3ccc(O)c(O)c3)=C1O)C2=O [GARCINOL] |
